Measurements reported in ChEMBL document CHEMBL1127469, “Decapeptide agonists of human C5a: the relationship between conformation and spasmogenic and platelet aggregatory activities” (J Med Chem, 1994).
Bridge positions count the residues as written; N and C are the ends. Peptide text beside a SMILES is read from it.

Key:
[1] = target: T1, C5a anaphylatoxin chemotactic receptor 1 (Homo sapiens) (UniProt P21730); assay: Pharmacological activity against C5a receptor in human fetal artery
T1 sequence (whole entry): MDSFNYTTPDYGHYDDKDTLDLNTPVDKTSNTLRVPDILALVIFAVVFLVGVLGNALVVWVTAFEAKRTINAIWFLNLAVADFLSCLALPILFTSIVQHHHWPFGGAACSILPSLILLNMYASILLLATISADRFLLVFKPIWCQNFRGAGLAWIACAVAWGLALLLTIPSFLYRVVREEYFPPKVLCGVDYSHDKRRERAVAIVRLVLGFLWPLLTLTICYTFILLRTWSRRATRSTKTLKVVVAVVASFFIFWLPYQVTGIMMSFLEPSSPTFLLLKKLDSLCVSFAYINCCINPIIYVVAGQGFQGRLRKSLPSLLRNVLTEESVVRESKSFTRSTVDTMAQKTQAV
Method in brief: (§1)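 Isometric contraction of tissue strips in 2 mL organ baths of Krebs-Ringers solution, 37 °C, pH 7.4, gassed with 95% O2/5% CO2, equilibrated 1 h. Tachyphylaxis prevents cumulative curves, so each strip gets one peptide concentration, then histamine 10 μM. Response is taken as % of the histamine maximum. EC50 comes from probit analysis, reported as pD2 (-log EC50, M), mean ± SE.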

[2] = organism: Homo sapiens; assay: Effective dose required for smooth muscle contraction in human fetal artery; assay type: functional; details: Muscle tissue; method in brief: as §1
[3] = organism: Cavia porcellus; assay: Platelet aggregation in guinea pig; assay type: functional
Method in brief: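 Platelet-rich plasma from arterial blood of anesthetized male Hartley guinea pigs, diluted to 3 × 10^8 platelets/mL in 0.39% sodium citrate. Peptides are serially diluted 1.5-fold and shaken with plasma and a 3 mm glass bead at 100 rpm, 5 min, 37 °C. Aggregation is scored visually at 40×. The threshold is the greatest dilution giving visible aggregation. At least three independent duplicate runs; C5a and C3a serve as standards.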

[4] = organism: Cavia porcellus; assay: Effective dose required for smooth muscle contraction in Guinea pig lung parenchyma; assay type: functional; method in brief: as §1
[5] = system: C5a anaphylatoxin chemotactic receptor 1 (Cavia porcellus); assay: Tested for pharmacological activity against C5a receptor in Guinea pig lung parenchyma
[6] = target: T2, C5a anaphylatoxin chemotactic receptor 1 (Cavia porcellus) (UniProt O70129); assay: Pharmacological activity against C5a receptor in guinea pig ileum; assay type: tissue-based; method in brief: as §1
T2 sequence (whole entry): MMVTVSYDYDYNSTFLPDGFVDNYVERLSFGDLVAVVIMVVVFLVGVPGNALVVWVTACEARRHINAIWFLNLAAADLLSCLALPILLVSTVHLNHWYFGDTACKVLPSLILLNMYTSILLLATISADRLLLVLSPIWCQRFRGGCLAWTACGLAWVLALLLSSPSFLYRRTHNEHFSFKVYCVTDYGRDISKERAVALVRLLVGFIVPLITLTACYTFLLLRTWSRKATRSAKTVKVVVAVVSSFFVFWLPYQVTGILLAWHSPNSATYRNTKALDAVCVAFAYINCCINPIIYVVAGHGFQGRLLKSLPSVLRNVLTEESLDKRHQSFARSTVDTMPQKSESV

[7] = organism: Cavia porcellus; assay: Effective dose required for smooth muscle contraction in guinea pig ileum; assay type: functional; details: Muscle tissue; method in brief: as §1

Compound | pD2 [1] | EC50 [2] [µM] | Platelet aggregation [3] [µM] | EC50 [4] [µM] | pD2 [5] | pD2 [6] | EC50 [7] [µM]
CSCC[C@H](NC(=O)[C@H](CC(=O)O)NC(=O)[C@H](CCCCN)NC(=O)[C@H](Cc1ccccc1)NC(=O)[C@H](CO)NC(=O)[C@@H](N)Cc1ccc(O)cc1)C(=O)N[C@@H](CCC(N)=O)C(=O)N[C@@H](CC(C)C)C(=O)N1CCC[C@H]1C(=O)N[C@@H](CCCN=C(N)N)C(=O)O | < 3 | > 1000 | 225 |  |  |  | 
CSCC[C@H](NC(=O)[C@H](CC(=O)O)NC(=O)[C@H](CCCCN)NC(=O)[C@H](Cc1ccccc1)NC(=O)[C@H](CO)NC(=O)[C@@H](N)Cc1ccc(O)cc1)C(=O)N[C@@H](CCC(N)=O)C(=O)N[C@@H](CC(C)C)C(=O)N[C@H](C)C(=O)N[C@@H](CCCN=C(N)N)C(=O)O | 5.42 | 12.2 | 20 |  |  |  | 
CSCC[C@H](NC(=O)CNC(=O)[C@H](CCCCN)NC(=O)[C@H](Cc1ccccc1)NC(=O)[C@H](CO)NC(=O)[C@@H](N)Cc1ccc(O)cc1)C(=O)N[C@@H](CC(C)C)C(=O)N[C@@H](CC(C)C)C(=O)NCC(=O)N[C@H](CCCN=C(N)N)C(=O)O | 4.43 | 40 |  |  |  |  | 
CSCC[C@H](NC(=O)CNC(=O)[C@H](CCCCN)NC(=O)[C@H](Cc1ccccc1)NC(=O)[C@H](CO)NC(=O)[C@@H](N)Cc1ccc(O)cc1)C(=O)N[C@@H](CC(C)C)C(=O)N[C@@H](CC(C)C)C(=O)NCC(=O)N[C@@H](CCCN=C(N)N)C(=O)O | 5.34 | 4.9 | 10.5 | 15.1 | 5 | 4.61 | 26.8
CSCC[C@H](NC(=O)[C@H](CC(=O)O)NC(=O)[C@H](CCCCN)NC(=O)[C@H](Cc1ccccc1)NC(=O)[C@H](CO)NC(=O)[C@@H](N)Cc1ccc(O)cc1)C(=O)N[C@@H](CCC(N)=O)C(=O)N[C@@H](CC(C)C)C(=O)N[C@@H](C)C(=O)N[C@@H](CCCN=C(N)N)C(=O)O | 4.04 | 122 | 34 |  |  |  | 
CSCC[C@H](NC(=O)[C@H](CC(=O)O)NC(=O)[C@H](CCCCN)NC(=O)[C@H](Cc1ccccc1)NC(=O)[C@H](CO)NC(=O)[C@@H](N)Cc1ccc(O)cc1)C(=O)N1CCC[C@H]1C(=O)N[C@@H](C)C(=O)NCC(=O)N[C@@H](CCCN=C(N)N)C(=O)O | < 3 | > 1000 | 101 |  |  |  | 
CC(C)C[C@H](NC(=O)[C@@H]1CCCN1C(=O)[C@H](C)NC(=O)[C@H](CC(=O)O)NC(=O)[C@H](CCCCN)NC(=O)[C@H](Cc1ccccc1)NC(=O)[C@H](CO)NC(=O)[C@@H](N)Cc1ccc(O)cc1)C(=O)NCC(=O)N[C@@H](CCCN=C(N)N)C(=O)O | 6.11 | 1.74 | 7.4 |  |  | 4.79 | 26.6
CSCC[C@H](NC(=O)[C@H](CC(=O)O)NC(=O)[C@H](CCCCN)NC(=O)[C@H](Cc1ccccc1)NC(=O)[C@H](CO)NC(=O)[C@@H](N)Cc1ccc(O)cc1)C(=O)N1CCC[C@H]1C(=O)N[C@@H](CC(C)C)C(=O)NCC(=O)N[C@@H](CCCN=C(N)N)C(=O)O | 6.18 | 1.13 | 6.3 | 8.1 |  | 5.14 | 11.5
C[C@H](NC(=O)[C@@H]1CCCN1C(=O)[C@H](CCS)NC(=O)[C@H](CC(=O)O)NC(=O)[C@H](CCCCN)NC(=O)[C@H](Cc1ccccc1)NC(=O)[C@H](CO)NC(=O)[C@@H](N)Cc1ccc(O)cc1)C(=O)N[C@H](C)C(=O)N[C@@H](CCCN=C(N)N)C(=O)O | 4.86 |  |  |  |  |  | 
CC(C)C[C@H](NC(=O)[C@@H]1CCCN1C(=O)[C@H](CS)NC(=O)[C@H](CC(=O)O)NC(=O)[C@H](CCCCN)NC(=O)[C@H](Cc1ccccc1)NC(=O)[C@H](CO)NC(=O)[C@@H](N)Cc1ccc(O)cc1)C(=O)N[C@@H](CS)C(=O)N[C@@H](CCCN=C(N)N)C(=O)O (H-YSFKDCPLCR-OH) | 4.67 | 26.6 | 4.1 |  |  |  | 
CC(C)C[C@@H]1NC(=O)[C@@H]2CCCN2C(=O)[C@@H](NC(=O)[C@H](CC(=O)O)NC(=O)[C@H](CCCCN)NC(=O)[C@H](Cc2ccccc2)NC(=O)[C@H](CO)NC(=O)[C@@H](N)Cc2ccc(O)cc2)CSSC[C@@H](C(=O)N[C@@H](CCCN=C(N)N)C(=O)O)NC1=O (H-YSFKDCPLCR-OH; disulfide 6-9) | < 4 | 162 | >410 |  |  |  | 
H-ISFKDMQLGR-OH |  |  | 86.3 |  |  |  | 
H-YSFKDCPLGR-OH | 5.79 | 2.04 | 2.3 |  |  |  | 
H-YSFKDMPPGR-OH | 4.68 | 25.1 | 80 |  |  |  | 
H-YSFKDMQLGR-OH | 5.05 | 11.2 | 22.9 | 28.4 |  | 4.51 | 37.5
H-YSFKDMQPGR-OH | 4.4 | 48 | 500 |  |  | 3.64 | 344
H-YSFKGLLLGR-OH | 5.21 | 6.6 | 21 | 22.1 |  | 4.74 | 18.1
H-YSFKGMPLGR-OH | 6.23 | 0.59 | 6.3 |  |  |  | 
